Results published in ChEMBL document CHEMBL4334552, “Discovery of BMS-986260, a Potent, Selective, and Orally Bioavailable TGFβR1 Inhibitor as an Immuno-oncology Agent” (ACS Med Chem Lett, 2020).
pIC50: −log10 of the molar value. Active and inactive are the calls of the source. The calls are words filed in the database; no cut-off is given here.

Experiments:
[1] = Protein binding in mouse serum assessed as unbound fraction; type: ADME, cell-free
[2] = Total AUC in Beagle dog at 5 mg/kg, po; type: ADME, organism-based, Canis lupus familiaris; design: dose 5 mg/kg, route oral, time AUCmax; conditions: in vivo
Summary of the method: (§1)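 Male Beagle dogs (n = 2) were pretreated with pentagastrin and dosed iv at 1 mg/kg and po at 5 mg/kg. The oral vehicle was 5% ethanol, 45% PEG400 and 50% 25 mM acetate buffer pH 4.0. The iv vehicle was 5:45:50 EtOH/PEG400/saline at 1 mL/kg.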

[3] = Cardiovascular toxicity in dog assessed as aortic pathology at 5 mg/kg, po for 10 days; type: organism-based, Canis lupus familiaris; conditions: in vivo, 240 h
Summary of the method: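 Exploratory toxicology studies of 10 days with daily oral dosing in rats and dogs. Cardiovascular findings, including valvulopathy and aortic pathology, were assessed.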

MC-38 [4] = assay: Antitumour activity against mouse MC38 cells allografted in C57Bl/6 mouse assessed as reduction in tumour growth at 3.75 mg/kg, po dosed every 3 days on and 4 days off treatment regime and cotreated with anti-PD1 at 10 mg/kg, ip every 4 days for 3 doses by digital caliper analysis; type: functional, organism-based
Summary of the method: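 MC38 cells (0.1 mL at 1 × 10^7 cells/mL) were implanted subcutaneously in the right flank of C57/BL6 mice. Randomization was at about 100 mm3, typically day 5. Oral dosing ran 3 days on, 4 days off, over 28 days. Anti-PD-1 was given at 10 mg/kg IP every 4 days for three doses, with isotype MOPC-21 IgG1 as control on the same schedule.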

[5] = Tmax in Sprague Dawley rat at 10 mg/kg, po; type: ADME, organism-based; conditions: in vivo
Summary of the method: (§2)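 Male Sprague–Dawley rats (n = 3) received a PEG400 solution iv at 5 mg/kg and po at 10 mg/kg.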

[6] = Half life in human hepatocytes; type: ADME, cell-based, Hepatocyte
TGF-beta receptor type-1 = TGF-beta receptor type-1 (Homo sapiens, UniProt P36897, T204D); assay: Inhibition of His-tagged TGFBR1 kinase domain T204D mutant (unknown origin) incubated for 1 hr by HTRF analysis
Sequence of TGF-beta receptor type-1 (P36897 34-503 T204D limits assumed): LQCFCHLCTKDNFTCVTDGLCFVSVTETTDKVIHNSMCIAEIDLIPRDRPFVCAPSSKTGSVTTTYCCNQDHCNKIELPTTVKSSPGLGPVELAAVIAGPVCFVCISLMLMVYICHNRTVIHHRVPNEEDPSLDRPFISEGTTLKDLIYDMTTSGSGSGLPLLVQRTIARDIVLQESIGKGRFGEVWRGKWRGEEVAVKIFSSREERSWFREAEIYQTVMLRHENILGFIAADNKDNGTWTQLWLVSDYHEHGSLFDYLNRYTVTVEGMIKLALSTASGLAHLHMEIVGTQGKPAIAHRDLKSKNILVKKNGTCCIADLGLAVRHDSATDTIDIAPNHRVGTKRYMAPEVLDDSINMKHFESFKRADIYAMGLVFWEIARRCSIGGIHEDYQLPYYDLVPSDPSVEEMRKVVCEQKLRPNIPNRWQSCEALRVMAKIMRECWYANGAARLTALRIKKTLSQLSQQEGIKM

[7] = Oral bioavailability in Balb/C mouse at 10 mg/kg; type: ADME, organism-based; conditions: in vivo
Summary of the method: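 Male Balb/C mice (n = 3) dosed iv at 5 mg/kg and po at 10 mg/kg. Vehicle was 70% 25 mM acetate buffer pH 4.0, 5% ethanol and 25% PEG 400.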

MC-38 [8] = assay: Antitumour activity against mouse MC38 cells allografted in C57Bl/6 mouse assessed as reduction in tumour growth at 3.75 to 15 mg/kg, po qd for 28 days cotreated with anti-PD1 at 10 mg/kg, ip every 4 days for 3 doses measured for ten doubling times after cessation of treatment by digital caliper analysis; type: functional, organism-based
Summary of the method: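 C57/BL6 mice received 0.1 mL of MC38 cells (1 × 10^7 cells/mL) subcutaneously in the right flank. Mice were randomized at about 100 mm3, typically day 5. Oral dosing was once daily for 28 days at 3.75, 7.5 or 15 mg/kg. Anti-PD-1 was given at 10 mg/kg IP every 4 days for three doses. Isotype IgG1 MOPC-21 served as control on the same schedule.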

[9] = Total AUC in Sprague Dawley rat at 10 mg/kg, po; type: ADME, organism-based; design: dose 10 mg/kg, route oral, time AUCmax; conditions: in vivo; summary of the method: as §2
Cytochrome P450 2C8 = target: T1, Cytochrome P450 2C8 (Homo sapiens, UniProt P10632); assay: Induction of recombinant CYP2C8 (unknown origin) up to 24 microM; type: ADME; conditions: recombinant enzyme
T1 sequence (P10632 whole entry): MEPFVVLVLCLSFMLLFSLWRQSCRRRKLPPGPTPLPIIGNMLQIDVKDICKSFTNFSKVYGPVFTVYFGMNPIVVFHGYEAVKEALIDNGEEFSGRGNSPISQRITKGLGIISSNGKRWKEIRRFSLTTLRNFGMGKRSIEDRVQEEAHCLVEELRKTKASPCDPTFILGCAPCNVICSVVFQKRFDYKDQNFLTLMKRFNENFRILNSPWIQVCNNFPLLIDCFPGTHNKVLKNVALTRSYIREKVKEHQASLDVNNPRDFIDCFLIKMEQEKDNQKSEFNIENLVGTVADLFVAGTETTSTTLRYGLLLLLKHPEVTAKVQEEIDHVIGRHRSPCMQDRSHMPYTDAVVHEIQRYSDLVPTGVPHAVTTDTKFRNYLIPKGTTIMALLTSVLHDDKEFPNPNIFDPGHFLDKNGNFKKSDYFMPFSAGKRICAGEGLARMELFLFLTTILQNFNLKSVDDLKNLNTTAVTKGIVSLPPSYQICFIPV

[10] = MRT in Sprague Dawley rat at 5 mg/kg, iv; type: ADME, organism-based; conditions: in vivo; summary of the method: as §2
Cytochrome P450 2C19 = Cytochrome P450 2C19 (Homo sapiens, UniProt P33261); assay: Inhibition of recombinant CYP2C19 (unknown origin); type: ADME
Sequence of Cytochrome P450 2C19 (P33261 whole entry): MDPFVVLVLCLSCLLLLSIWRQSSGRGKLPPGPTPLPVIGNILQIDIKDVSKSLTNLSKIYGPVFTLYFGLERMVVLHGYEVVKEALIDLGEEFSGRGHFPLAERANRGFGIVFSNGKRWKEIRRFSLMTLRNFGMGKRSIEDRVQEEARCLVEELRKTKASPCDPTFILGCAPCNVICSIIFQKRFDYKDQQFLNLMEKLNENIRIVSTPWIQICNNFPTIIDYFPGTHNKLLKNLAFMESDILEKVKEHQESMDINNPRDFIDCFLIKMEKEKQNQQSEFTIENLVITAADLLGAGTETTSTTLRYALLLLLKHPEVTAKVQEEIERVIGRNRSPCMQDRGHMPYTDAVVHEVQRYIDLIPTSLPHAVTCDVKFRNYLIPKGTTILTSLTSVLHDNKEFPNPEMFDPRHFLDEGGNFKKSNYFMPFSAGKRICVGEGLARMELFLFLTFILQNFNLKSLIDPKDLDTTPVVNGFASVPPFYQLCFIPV

MC-38 [11] = assay: Induction of long-term antitumor memory response in compound-mediated tumor cured C57Bl/6 mouse allografted with mouse MC38 cells assessed as reduction in tumor growth following rechallenge with newly implanted mouse MC38 cells treated at 3.75 to 15 mg/kg, po qd for 28 days and cotreated with anti-PD1 at 10 mg/kg, ip every 4 days for 3 doses prior to MC38 cells rechallenge by digital caliper analysis; type: functional, organism-based
Summary of the method: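 Mice cured by oral dosing plus anti-PD-1 (10 mg/kg IP, every 4 days, three doses) were re-implanted with MC38 or LL2 cells. Tumor growth was compared with naive mice.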

PXR = target: T2, PXR (Homo sapiens, UniProt O75469); assay: Activation of PXR (unknown origin) relative to control
T2 sequence (O75469 whole entry): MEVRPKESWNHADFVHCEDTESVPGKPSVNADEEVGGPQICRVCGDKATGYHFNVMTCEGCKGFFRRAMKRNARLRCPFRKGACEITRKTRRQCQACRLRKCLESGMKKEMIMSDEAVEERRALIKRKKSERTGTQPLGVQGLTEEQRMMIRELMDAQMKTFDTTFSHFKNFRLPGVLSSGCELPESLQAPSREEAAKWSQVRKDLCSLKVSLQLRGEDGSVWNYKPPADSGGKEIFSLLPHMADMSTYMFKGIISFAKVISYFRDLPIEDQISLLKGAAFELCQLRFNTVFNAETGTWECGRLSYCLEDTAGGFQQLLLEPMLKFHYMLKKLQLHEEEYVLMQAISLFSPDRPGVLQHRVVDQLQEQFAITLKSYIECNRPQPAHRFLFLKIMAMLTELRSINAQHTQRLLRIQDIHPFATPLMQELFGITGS

[12] = Total AUC in Sprague Dawley rat at 5 mg/kg, iv; type: ADME, organism-based; design: dose 5 mg/kg, route intravenous, time AUCmax; conditions: in vivo; summary of the method: as §2
[13] = Half life in mouse liver microsomes in presence of UGT/UDPGA; type: ADME, Microsome
[14] = Volume of distribution at steady state in Sprague Dawley rat at 5 mg/kg, iv; type: ADME, organism-based; conditions: in vivo, read-out: Vdss; summary of the method: as §2
[15] = Protein binding in rat serum assessed as unbound fraction; type: ADME, cell-free
[16] = Half life in rat liver microsomes in presence of NADPH; type: ADME, Microsome
Cytochrome P450 3A4 = Cytochrome P450 3A4 (Homo sapiens, UniProt P08684); assay: Inhibition of recombinant CYP3A4 (unknown origin); type: ADME
Sequence of Cytochrome P450 3A4 (P08684 whole entry): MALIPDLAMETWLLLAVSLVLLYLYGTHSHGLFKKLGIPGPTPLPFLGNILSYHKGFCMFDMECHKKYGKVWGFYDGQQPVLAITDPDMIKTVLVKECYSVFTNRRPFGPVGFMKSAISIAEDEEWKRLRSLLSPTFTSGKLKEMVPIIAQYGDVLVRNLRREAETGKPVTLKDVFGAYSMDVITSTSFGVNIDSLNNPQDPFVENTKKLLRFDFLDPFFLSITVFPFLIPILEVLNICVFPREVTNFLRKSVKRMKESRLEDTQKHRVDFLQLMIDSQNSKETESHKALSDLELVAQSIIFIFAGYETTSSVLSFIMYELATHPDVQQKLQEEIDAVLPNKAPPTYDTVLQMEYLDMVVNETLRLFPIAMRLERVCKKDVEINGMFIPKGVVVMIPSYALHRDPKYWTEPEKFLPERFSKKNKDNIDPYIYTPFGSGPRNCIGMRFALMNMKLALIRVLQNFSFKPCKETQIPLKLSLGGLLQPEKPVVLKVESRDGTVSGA

[17] = Cardiovascular toxicity in dog at 5 mg/kg, po dosed every 3 days on and 4 days off treatment regime for 1 month; type: organism-based, Canis lupus familiaris; conditions: in vivo
[18] = Clearance in Beagle dog at 1 mg/kg, iv; type: ADME, organism-based, Canis lupus familiaris; conditions: in vivo
Summary of the method: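 Male Beagle dogs, n = 2, pretreated with pentagastrin. The po dose of 5 mg/kg was in 5% ethanol, 45% PEG400 and 50% 25 mM acetate buffer pH 4.0. The iv dose of 1 mg/kg was in 5:45:50 EtOH/PEG400/saline at 1 mL/kg.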

[19] = Oral bioavailability in Beagle dog at 5 mg/kg; type: ADME, organism-based, Canis lupus familiaris; conditions: in vivo; summary of the method: as §1

fraction unbound [1]: 0.12 | AUC [2]: 35 µM·h | Tmax [5]: 1.1 h | half-life [6]: 0.9 h | pIC50 (TGF-beta receptor type-1): 8.80 | bioavailability [7]: > 100% | AUC [9]: 90.8 µM·h | Activity (Cytochrome P450 2C8): Not Active | MRT [10]: 7.2 h | pIC50 (Cytochrome P450 2C19): < 4.70 | Emax (PXR): 44% | AUC [12]: 39.6 µM·h | half-life [13]: > 2 h | Vd [14]: 2.4 L/kg | fraction unbound [15]: 0.1 | half-life [16]: 0.833 h | pIC50 (Cytochrome P450 3A4): < 4.70 | clearance [18]: 6.4 mL/min/kg | bioavailability [19]: 93%
Structure (SMILES): N#Cc1cnc2ccc(-c3c(-c4ccc(F)c(Cl)c4)ncn3CCO)nn12
Activity [3]: Toxic | inhibition (MC-38 [4]): Active | inhibition (MC-38 [8]): Active | Activity (MC-38 [11]): Active | Activity [17]: Non-Toxic
